Test system: U2OS
Assay: Multiplex assay against U2OS
Assay type: toxicity, cell-based
Conditions: human
Method in brief: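 Live cells were stained at seeding with Hoechst33342, BioTracker Green Microtubule Cytoskeleton Dye, MitoTracker Red and Annexin V Alexa Fluor 680, then imaged on a CQ1 microscope at 37°C and 5% CO2 after compound addition. CellPathfinder machine-learning gating split cells into Hoechst high-intensity objects or normal cells. Normal cells were split into healthy, pyknosed or fragmented nuclei, and pyknosed cells into mitotic or apoptotic. Tubulin, mitochondrial-mass and membrane-permeability phenotypes are per cents of healthy-nucleus cells.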

[1] = 12 h, 1 µM, compound concentration 1 uM, replicate 1
[2] = 12 h, 1 µM, compound concentration 1 uM, replicate 2
[3] = 12 h, 10 µM, compound concentration 10 uM, replicate 1
[4] = 12 h, 10 µM, compound concentration 10 uM, replicate 2
[5] = 24 h, 1 µM, compound concentration 1 uM, replicate 1
[6] = 24 h, 1 µM, compound concentration 1 uM, replicate 2
[7] = 24 h, 10 µM, compound concentration 10 uM, replicate 1
[8] = 24 h, 10 µM, compound concentration 10 uM, replicate 2
[9] = 48 h, 1 µM, compound concentration 1 uM, replicate 1
[10] = 48 h, 1 µM, compound concentration 1 uM, replicate 2
[11] = 48 h, 10 µM, compound concentration 10 uM, replicate 1
[12] = 48 h, 10 µM, compound concentration 10 uM, replicate 2

CCc1nn2c(C)cc(C)nc2c1Cc1ccc(-c2nnc(C3CCNCC3)o2)cc1
Population Apoptotic (%) [1]: 42% | Population Fragmented Nuclei (%) [1]: 28% | Population Healthy Nuclei (%) [1]: 60% | Population Hoechst High Intensity Objects (%) [1]: 3% | Population Membrane Permeable-Phenotype (%) [1]: 12% | Population Mitochondria Different-Phenotype (%) [1]: 10% | Population Mitotic Cells (%) [1]: 57% | Population Normal (%) [1]: 96% | Population Pyknosed Nuclei (%) [1]: 10% | Population Tubulin-Different-Phenotype (%) [1]: 11% | Total Cell Count [1]: 251 | Population Apoptotic (%) [2]: 85% | Population Fragmented Nuclei (%) [2]: 9% | Population Healthy Nuclei (%) [2]: 84% | Population Hoechst High Intensity Objects (%) [2]: 2% | Population Membrane Permeable-Phenotype (%) [2]: 14% | Population Mitochondria Different-Phenotype (%) [2]: 17% | Population Mitotic Cells (%) [2]: 14% | Population Normal (%) [2]: 97% | Population Pyknosed Nuclei (%) [2]: 6% | Population Tubulin-Different-Phenotype (%) [2]: 4% | Total Cell Count [2]: 110 | Population Apoptotic (%) [3]: 68% | Population Fragmented Nuclei (%) [3]: 24% | Population Healthy Nuclei (%) [3]: 55% | Population Hoechst High Intensity Objects (%) [3]: 5% | Population Membrane Permeable-Phenotype (%) [3]: 26% | Population Mitochondria Different-Phenotype (%) [3]: 43% | Population Mitotic Cells (%) [3]: 31% | Population Normal (%) [3]: 94% | Population Pyknosed Nuclei (%) [3]: 20% | Population Tubulin-Different-Phenotype (%) [3]: 28% | Total Cell Count [3]: 214 | Population Apoptotic (%) [4]: 77% | Population Fragmented Nuclei (%) [4]: 8% | Population Healthy Nuclei (%) [4]: 76% | Population Hoechst High Intensity Objects (%) [4]: 2% | Population Membrane Permeable-Phenotype (%) [4]: 30% | Population Mitochondria Different-Phenotype (%) [4]: 62% | Population Mitotic Cells (%) [4]: 22% | Population Normal (%) [4]: 97% | Population Pyknosed Nuclei (%) [4]: 14% | Population Tubulin-Different-Phenotype (%) [4]: 44% | Total Cell Count [4]: 129 | Population Apoptotic (%) [5]: 80% | Population Fragmented Nuclei (%) [5]: 26% | Population Healthy Nuclei (%) [5]: 63% | Population Hoechst High Intensity Objects (%) [5]: 2% | Population Membrane Permeable-Phenotype (%) [5]: 4% | Population Mitochondria Different-Phenotype (%) [5]: 6% | Population Mitotic Cells (%) [5]: 20% | Population Normal (%) [5]: 97% | Population Pyknosed Nuclei (%) [5]: 10% | Population Tubulin-Different-Phenotype (%) [5]: 3% | Total Cell Count [5]: 296 | Population Apoptotic (%) [6]: 87% | Population Fragmented Nuclei (%) [6]: 13% | Population Healthy Nuclei (%) [6]: 80% | Population Hoechst High Intensity Objects (%) [6]: 3% | Population Membrane Permeable-Phenotype (%) [6]: 7% | Population Mitochondria Different-Phenotype (%) [6]: 12% | Population Mitotic Cells (%) [6]: 12% | Population Normal (%) [6]: 96% | Population Pyknosed Nuclei (%) [6]: 6% | Total Cell Count [6]: 130 | Population Apoptotic (%) [7]: 77% | Population Fragmented Nuclei (%) [7]: 24% | Population Healthy Nuclei (%) [7]: 55% | Population Hoechst High Intensity Objects (%) [7]: 3% | Population Membrane Permeable-Phenotype (%) [7]: 9% | Population Mitochondria Different-Phenotype (%) [7]: 40% | Population Mitotic Cells (%) [7]: 22% | Population Normal (%) [7]: 96% | Population Pyknosed Nuclei (%) [7]: 19% | Population Tubulin-Different-Phenotype (%) [7]: 7% | Total Cell Count [7]: 236 | Population Apoptotic (%) [8]: 71% | Population Fragmented Nuclei (%) [8]: 15% | Population Healthy Nuclei (%) [8]: 71% | Population Membrane Permeable-Phenotype (%) [8]: 16% | Population Mitochondria Different-Phenotype (%) [8]: 61% | Population Mitotic Cells (%) [8]: 28% | Population Pyknosed Nuclei (%) [8]: 13% | Population Tubulin-Different-Phenotype (%) [8]: 28% | Total Cell Count [8]: 163 | Population Apoptotic (%) [9]: 90% | Population Fragmented Nuclei (%) [9]: 17% | Population Healthy Nuclei (%) [9]: 71% | Population Hoechst High Intensity Objects (%) [9]: 2% | Population Membrane Permeable-Phenotype (%) [9]: 6% | Population Mitochondria Different-Phenotype (%) [9]: 2% | Population Mitotic Cells (%) [9]: 10% | Population Normal (%) [9]: 97% | Population Pyknosed Nuclei (%) [9]: 10% | Population Tubulin-Different-Phenotype (%) [9]: 4% | Total Cell Count [9]: 376 | Population Apoptotic (%) [10]: 85% | Population Fragmented Nuclei (%) [10]: 12% | Population Healthy Nuclei (%) [10]: 72% | Population Membrane Permeable-Phenotype (%) [10]: 7% | Population Mitochondria Different-Phenotype (%) [10]: 6% | Population Mitotic Cells (%) [10]: 14% | Population Pyknosed Nuclei (%) [10]: 14% | Total Cell Count [10]: 187 | Population Apoptotic (%) [11]: 82% | Population Fragmented Nuclei (%) [11]: 24% | Population Healthy Nuclei (%) [11]: 55% | Population Hoechst High Intensity Objects (%) [11]: 2% | Population Membrane Permeable-Phenotype (%) [11]: 10% | Population Mitochondria Different-Phenotype (%) [11]: 29% | Population Mitotic Cells (%) [11]: 17% | Population Normal (%) [11]: 97% | Population Pyknosed Nuclei (%) [11]: 19% | Population Tubulin-Different-Phenotype (%) [11]: 3% | Total Cell Count [11]: 290 | Population Apoptotic (%) [12]: 75% | Population Fragmented Nuclei (%) [12]: 12% | Population Healthy Nuclei (%) [12]: 71% | Population Membrane Permeable-Phenotype (%) [12]: 22% | Population Mitochondria Different-Phenotype (%) [12]: 31% | Population Mitotic Cells (%) [12]: 24% | Population Pyknosed Nuclei (%) [12]: 15% | Population Tubulin-Different-Phenotype (%) [12]: 18% | Total Cell Count [12]: 219

— ChEMBL document CHEMBL5058577, “EUbOPEN Chemogenomics Library 2 (Multiplex)” (2022)
